Source: publication PMC3180826 (ACS chemical neuroscience, 2010)
Positions count from the first letter of the chain named.

Key:
rM1 receptor = target: T1, rM1 receptor (Rattus norvegicus, UniProt P08482); experiment: Calcium mobilization assay, CHO-K1 cells stably expressing rM1; type: cell-based; conditions: for M1 potency and efficacy (SAR statement): substitution around the benzyl ring; for EC50: read-out: M1 EC50
T1 sequence (P08482 1-460): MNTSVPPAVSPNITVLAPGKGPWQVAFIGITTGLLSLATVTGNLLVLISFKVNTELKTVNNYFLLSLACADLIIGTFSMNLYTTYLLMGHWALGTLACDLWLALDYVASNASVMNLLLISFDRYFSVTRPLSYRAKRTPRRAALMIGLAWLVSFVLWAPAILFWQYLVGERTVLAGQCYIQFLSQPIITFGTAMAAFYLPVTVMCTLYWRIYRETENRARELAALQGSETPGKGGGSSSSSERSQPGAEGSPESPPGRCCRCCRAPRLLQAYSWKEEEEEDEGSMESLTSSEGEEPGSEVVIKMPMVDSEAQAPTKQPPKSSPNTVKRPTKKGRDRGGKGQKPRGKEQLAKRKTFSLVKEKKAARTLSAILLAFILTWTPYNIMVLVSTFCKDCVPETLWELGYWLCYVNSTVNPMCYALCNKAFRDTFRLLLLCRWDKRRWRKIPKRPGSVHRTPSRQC

rM1 Y381A = target: T2, rM1 Y381A (Rattus norvegicus, UniProt P08482, Y381A); experiment: Calcium mobilization in rM1 Y381A; type: cell-based; conditions: for potency at M1 Y381A compared with WT M1: M1Y381A CHO cells vs WT M1 CHO cells
T2 sequence (P08482 1-460 Y381A): T1 sequence (P08482 1-460) with Y381A

M1 = target: T3, M1 (Rattus norvegicus, UniProt P08482); experiment: HTS confirmation concentration-response in M1-CHO cells; type: cell-based; conditions: for sensitivity to block by atropine: concentration series in the presence of atropine; for EC50: read-out: M1 EC50, from the DPI DMSO stock
T3 sequence (P08482 1-460): T1 sequence (P08482 1-460)

hM2 = target: T4, hM2 (Homo sapiens, UniProt P08172); experiment: Calcium mobilization assay, agonist mode, M2; type: cell-based; conditions: up to 30 μM
T4 sequence (P08172 1-466): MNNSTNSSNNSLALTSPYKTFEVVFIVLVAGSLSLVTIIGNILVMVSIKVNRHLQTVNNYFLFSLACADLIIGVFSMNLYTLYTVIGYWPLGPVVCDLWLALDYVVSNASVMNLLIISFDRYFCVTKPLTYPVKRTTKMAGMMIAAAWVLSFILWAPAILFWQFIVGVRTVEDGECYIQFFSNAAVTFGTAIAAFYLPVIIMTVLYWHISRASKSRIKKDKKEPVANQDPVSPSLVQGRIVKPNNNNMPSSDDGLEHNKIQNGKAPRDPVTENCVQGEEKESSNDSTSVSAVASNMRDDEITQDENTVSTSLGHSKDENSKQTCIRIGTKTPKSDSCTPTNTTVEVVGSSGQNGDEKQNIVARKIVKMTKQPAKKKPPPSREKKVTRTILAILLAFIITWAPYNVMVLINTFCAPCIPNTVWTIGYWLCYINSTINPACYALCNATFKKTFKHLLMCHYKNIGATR
In short: (§1)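 CHO-K1 cells stably expressing hM2/Gqi5 or rM4/Gqi5 (6 × 10^4 cells/well), or hM3 or hM5 (5 × 10^4 cells/well), were cultured overnight at 37 °C in 5% CO2. Cells were loaded with 2 μM Fluo-4 AM for 1 h at 37 °C in HBSS with 20 mM HEPES and 2.5 mM probenecid, pH 7.4. Eight-point test compound concentration series were added at 19 s of a 130 s read. Calcium flux was read as fluorescence fold over basal.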

hM3 = hM3 (Homo sapiens, UniProt P20309); experiment: Calcium mobilization assay, agonist mode, M3; type: cell-based; conditions: up to 30 μM
In short: as §1

rM4 = target: T5, rM4 (Rattus norvegicus, UniProt P08485); experiment: Calcium mobilization assay, agonist mode, M4; type: cell-based; conditions: up to 30 μM
T5 sequence (P08485 1-478): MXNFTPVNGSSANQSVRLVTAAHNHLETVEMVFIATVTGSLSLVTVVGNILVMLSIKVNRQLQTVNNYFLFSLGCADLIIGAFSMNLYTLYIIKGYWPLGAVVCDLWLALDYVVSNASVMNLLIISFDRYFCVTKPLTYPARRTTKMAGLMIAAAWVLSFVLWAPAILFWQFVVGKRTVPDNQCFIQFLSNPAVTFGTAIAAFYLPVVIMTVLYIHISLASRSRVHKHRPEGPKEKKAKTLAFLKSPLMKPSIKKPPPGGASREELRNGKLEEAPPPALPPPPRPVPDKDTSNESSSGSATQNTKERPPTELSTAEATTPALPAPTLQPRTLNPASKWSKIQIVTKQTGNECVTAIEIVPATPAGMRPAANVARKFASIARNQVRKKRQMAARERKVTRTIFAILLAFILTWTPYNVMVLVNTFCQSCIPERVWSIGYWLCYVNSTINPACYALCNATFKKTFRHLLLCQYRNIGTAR
In short: as §1

hM5 = target: T6, hM5 (Homo sapiens, UniProt P08912); experiment: Calcium mobilization assay, agonist mode, M5; type: cell-based; conditions: up to 30 μM
T6 sequence (P08912 1-532): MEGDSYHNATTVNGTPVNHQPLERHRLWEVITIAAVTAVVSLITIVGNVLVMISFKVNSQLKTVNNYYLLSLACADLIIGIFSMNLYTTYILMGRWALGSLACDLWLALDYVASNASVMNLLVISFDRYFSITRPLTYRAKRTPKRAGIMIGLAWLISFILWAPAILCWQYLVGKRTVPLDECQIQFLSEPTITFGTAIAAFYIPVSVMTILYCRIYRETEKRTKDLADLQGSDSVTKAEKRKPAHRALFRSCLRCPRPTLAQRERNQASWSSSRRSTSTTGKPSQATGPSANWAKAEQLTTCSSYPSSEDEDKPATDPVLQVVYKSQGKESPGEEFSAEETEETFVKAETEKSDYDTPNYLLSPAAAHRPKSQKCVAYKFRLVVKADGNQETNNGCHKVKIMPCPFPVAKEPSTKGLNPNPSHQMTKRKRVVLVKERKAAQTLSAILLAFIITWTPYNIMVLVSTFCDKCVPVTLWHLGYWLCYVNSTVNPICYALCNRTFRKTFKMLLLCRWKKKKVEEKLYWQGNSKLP
In short: as §1

[1] = system: scopolamine-induced deficits in contextual fear conditioning; experiment: Contextual fear conditioning, scopolamine-induced deficit; type: in vivo; conditions: rat; for effect on acquisition of contextual fear conditioning response: 0.2 mg/kg s.c., 15 minutes prior to training, 0.2 mg/kg
In short: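 Male Sprague–Dawley rats (380–420 g) were habituated to vehicle injections for 2 days. Test compound (1–10 mg/kg ip) was given 30 min before training, and scopolamine (0.2 mg/kg sc) or vehicle 15 min before. Training used two 1 s, 0.5 mA footshocks 2.5 min apart, with a vanilla odour cue. At 24 h, video-scored freezing over 7 min was expressed as percent. Groups had 3–4 rats; one-way ANOVA with Dunnett's test against vehicle/scopolamine.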

Aqueous solubility = type: physicochemical; conditions: water
[2] = Plasma-brain exposure profile PK study; type: in vivo; conditions: rat
In short: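 Test compound was dissolved in sterile water at 5 mg/mL and dosed at 10 mg/kg ip in male Sprague–Dawley rats (225–250 g). Plasma and brain were collected at 0.5, 1, 2, 4 and 8 h, with three rats per time point. Brains were homogenized 1:3 in PBS, and samples were extracted by acetonitrile/0.1% formic acid precipitation with internal standard. Quantification was by LC-MS/MS SRM (10–2000 ng/mL calibration), with noncompartmental analysis.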

M2 = target: T7, M2 (Homo sapiens, UniProt P08172); experiment: Antagonism of EC80 ACh response, calcium mobilization, M2; type: cell-based; conditions: read-out: M2 antagonism IC50; attenuation of EC80 ACh response
T7 sequence (P08172 1-466): T4 sequence (P08172 1-466)

M5 = target: T8, M5 (Homo sapiens, UniProt P08912); experiment: Antagonism of EC80 ACh response, calcium mobilization, M5; type: cell-based; conditions: read-out: M5 antagonism IC50; attenuation of EC80 ACh response
T8 sequence (P08912 1-532): T6 sequence (P08912 1-532)

[3] = rM1 CHO-K1, calcium mobilization

Chain of hM3 (P20309 whole entry): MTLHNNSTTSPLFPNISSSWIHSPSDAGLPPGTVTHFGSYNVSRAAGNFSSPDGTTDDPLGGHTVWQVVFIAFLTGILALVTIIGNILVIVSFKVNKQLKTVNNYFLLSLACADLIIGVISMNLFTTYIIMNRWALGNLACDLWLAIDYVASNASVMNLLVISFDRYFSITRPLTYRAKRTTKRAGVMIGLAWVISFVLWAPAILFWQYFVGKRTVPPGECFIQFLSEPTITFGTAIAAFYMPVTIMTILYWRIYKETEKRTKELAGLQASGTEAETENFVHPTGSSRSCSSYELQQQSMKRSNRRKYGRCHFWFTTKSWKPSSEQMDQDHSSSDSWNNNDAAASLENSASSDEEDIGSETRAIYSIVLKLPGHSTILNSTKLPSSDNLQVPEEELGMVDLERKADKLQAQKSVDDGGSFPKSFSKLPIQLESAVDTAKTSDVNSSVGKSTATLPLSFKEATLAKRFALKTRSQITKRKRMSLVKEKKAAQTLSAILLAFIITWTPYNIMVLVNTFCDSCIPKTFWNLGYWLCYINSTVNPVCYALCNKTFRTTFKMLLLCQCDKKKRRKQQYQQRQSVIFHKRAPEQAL

## CCOC(=O)N1CCC(NCCNC(=O)c2cccc(OC)c2)CC1.O=C(O)C(F)(F)F [VU0360014]
rM1 receptor
  M1 potency and efficacy (SAR statement): retaining substantial potency and efficacy

## Clc1ccc2c(c1)N=C(N1CCNCC1)c1ccccc1N2 [NDMC, N-desmethylclozapine, reference compound]
rM1 Y381A
  potency at M1 Y381A compared with WT M1: potency similar to that observed in cells expressing WT M1

## CCOC(=O)N1CCC(NCCNC(=O)c2cccs2)CC1 [VU0177548]
M1; M1-CHO vs M4/Gqi5 CHO cells
  selectivity for M1 vs. M4: > 50 fold
M1
  sensitivity to block by atropine: sensitive to block by atropine
  EC50: ~1000 nM
rM1 receptor; [3]
  EC50: 1740 nM
hM2
  agonist activity at M2: no alteration was detected in baseline
hM3
  agonist activity at M3: no alteration was detected in baseline
rM4
  agonist activity at M4: no alteration was detected in baseline
hM5
  agonist activity at M5: no alteration was detected in baseline
rM1 Y381A; rM1 Y381A cells
  rM1 Y381A AChmax (maximal efficacy): 44.69 % max
rM1 Y381A; read-out: rM1 Y381A EC50, rM1 Y381A cells
  EC50: 1230 nM

## CN1[C@@H]2C[C@@H](OC(=O)[C@H](CO)c3ccccc3)C[C@H]1[C@@H]1O[C@@H]12 [scopolamine]
[1]
  effect on acquisition of contextual fear conditioning response: significant disruption
[1]; listed as Scopolamine
  effect on acquisition of contextual fear conditioning response: robust disruption

## CCOC(=O)N1CCC(NCCNC(=O)c2ccccc2C)CC1 [VU0357017, ethyl 4-(2-(2-methylbenzamido)ethylamino)piperidine-1-carboxylate]
rM1 receptor; [3]
  ACh Max efficacy: 80.52 % ACh Max
hM2
  agonist activity at M2: no activity
hM3
  agonist activity at M3: no activity
rM4
  agonist activity at M4: no activity
hM5
  agonist activity at M5: no activity
rM1 Y381A
  potency at M1 Y381A compared with WT M1: potencies similar to those observed in WT M1 CHO cells
Aqueous solubility
  solubility: > 25 mg/mL
[2]; male, Sprague-Dawley, brain and plasma, ip, 10 mg/kg
  Kp: 1.46
[2]; 10 mg/kg i.p., brain
  brain level: 4338.90 ± 1071.20 ng/mL
[2]; 10 mg/kg i.p., plasma
  plasma level: 1053.49 ± 276.03 ng/mL
[2]; i.p. administration
  central penetrance: centrally-penetrant
[1]; 10 mg/kg i.p., scopolamine 0.2 mg/kg s.c., p < 0.05
  reversal of scopolamine-induced deficits in contextual fear conditioning: significant reversal

## CCOC(=O)N1CCC(NCCNC(=O)c2ccc(F)cc2)CC1.O=C(O)C(F)(F)F [VU0359993]
rM1 receptor
  M1 potency and efficacy (SAR statement): retaining substantial potency and efficacy

## CCOC(=O)N1CCC(NCCNC(=O)c2ccccc2Cl)CC1 [VU0207811]
M1
  sensitivity to block by atropine: sensitive to block by atropine
  EC50: ~1000 nM
rM1 receptor; [3]
  EC50: 804 nM
hM2
  agonist activity at M2: no alteration was detected in baseline
hM3
  agonist activity at M3: no alteration was detected in baseline
rM4
  agonist activity at M4: no alteration was detected in baseline
hM5
  agonist activity at M5: no alteration was detected in baseline
rM1 Y381A; rM1 Y381A cells
  rM1 Y381A AChmax (maximal efficacy): 45.80 % max

## CCOC(=O)N1CCC(NCCNC(=O)c2cccc(F)c2)CC1.O=C(O)C(F)(F)F [VU0359995]
rM1 receptor
  M1 potency and efficacy (SAR statement): retaining substantial potency and efficacy

## Cc1ccccc1CN1CCC(N2CCC(n3c(=O)[nH]c4ccccc43)CC2)CC1 [TBPB]
M2
  IC50: 1100 nM
M5
  IC50: 10100 nM
